Test results published in ChEMBL document CHEMBL2202989, “New adamantane phenylalkylamines with σ-receptor binding affinity and anticancer activity, associated with putative antagonism of neuropathic pain” (J Med Chem, 2012).

Key:
[1] = Displacement of [3H]1,3-di-otolylguanidine from sigma 2 receptor in rat cerebral cortex membranes; assay type: cell membranes, Membrane
Method in brief: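 Rat cerebral cortex membranes incubated with 5 nM [3H]DTG plus 300 nM (+)-pentazocine to mask σ1 sites, together with a range of test concentrations, 2 h at 22 °C in Tris-HCl, pH 7.4. Nonspecific binding defined with 10 μM haloperidol.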

[2] = biological target: Sigma non-opioid intracellular receptor 1 (Homo sapiens, UniProt Q99720); experiment: Displacement of [3H]-(+)-pentazocine from sigma 1 receptor in human Jurkat cell membrane; assay type: cell membranes
Chain of Sigma non-opioid intracellular receptor 1 (Q99720 whole entry): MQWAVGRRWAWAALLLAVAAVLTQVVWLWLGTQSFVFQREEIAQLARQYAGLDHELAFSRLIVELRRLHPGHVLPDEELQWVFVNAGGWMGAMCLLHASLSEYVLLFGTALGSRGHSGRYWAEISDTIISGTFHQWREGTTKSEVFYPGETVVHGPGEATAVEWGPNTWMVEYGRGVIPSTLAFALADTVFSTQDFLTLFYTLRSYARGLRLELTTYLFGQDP
Method in brief: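 Jurkat cell membranes incubated with 8 nM [3H](+)-pentazocine and a range of test concentrations for 2 h at 22 °C in Tris-HCl buffer, pH 7.4. Nonspecific binding defined with 10 μM haloperidol. Run in triplicate.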

[3] = Growth inhibition of human MSC cells after 48 hrs by SRB assay; assay type: cell-based
Method in brief: (§1)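 Cells grown in RPMI 1640 with 5% heat-inactivated FCS, 2 mM L-glutamine and antibiotics, 37 °C, 5% CO2. Seeded at 3500–30000 cells/well and left 24 h before dosing. DMSO solutions added at 10-fold dilutions from 100 to 0.01 μM for 48 h. Cells TCA-fixed and SRB-stained, absorbance read at 540 nm; GI50 derived against the time-zero plate.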

MIA PaCa-2 = experiment: Growth inhibition of human MIAPaCa2 cells after 48 hrs by SRB assay; assay type: functional; details: MIA PaCa-2, 48 h; for CC50: read-out: LC50 (the source's name); method in brief: as §1
HUVEC = experiment: (§2) Growth inhibition of human HUVEC cells after 48 hrs by SRB assay; assay type: cell-based; details: huvec, 48 h; method in brief: as §1
[4] = as §2; assay type: cell-based; details: HUVEC cells; method in brief: as §1
OVCAR-5 = experiment: Growth inhibition of human OVCAR5 cells after 48 hrs by SRB assay; assay type: functional; details: OVCAR-5, 48 h; for CC50: read-out: LC50 (the source's name); method in brief: as §1
HCT-15 = experiment: Growth inhibition of human HCT15 cells after 48 hrs by SRB assay; assay type: functional; details: HCT-15, 48 h; for CC50: read-out: LC50 (the source's name); method in brief: as §1
PC-3 = experiment: Growth inhibition of human PC3 cells after 48 hrs by SRB assay; assay type: functional; details: PC-3, 48 h; for CC50: read-out: LC50 (the source's name); method in brief: as §1
BXPC-3 = experiment: Growth inhibition of human BxPC3 cells after 48 hrs by SRB assay; assay type: functional; details: BXPC-3, 48 h; method in brief: as §1
U-251 = experiment: Growth inhibition of human U251 cells after 48 hrs by SRB assay; assay type: functional; details: U-251, 48 h; for CC50: read-out: LC50 (the source's name); method in brief: as §1
MCF7 = experiment: Growth inhibition of human MCF7 cells after 48 hrs by SRB assay; assay type: functional; details: MCF7, 48 h; for CC50: read-out: LC50 (the source's name); method in brief: as §1
SK-HEP1 = experiment: Growth inhibition of human SKHEP1 cells after 48 hrs by SRB assay; assay type: functional; details: SK-HEP1, 48 h; for CC50: read-out: LC50 (the source's name); method in brief: as §1
DU-145 = experiment: Growth inhibition of human DU145 cells after 48 hrs by SRB assay; assay type: functional; details: DU-145, 48 h; for CC50: read-out: LC50 (the source's name); method in brief: as §1
[5] = (§3) Growth inhibition of human NHDF cells after 48 hrs by SRB assay; assay type: cell-based; details: NHDF cells; method in brief: as §1
NHDF = experiment: as §3; assay type: cell-based; details: nhdf, 48 h; method in brief: as §1
HL-60(TB) = experiment: Growth inhibition of human HL-60(TB) cells after 48 hrs by SRB assay; assay type: functional; details: HL-60, 48 h; for CC50: read-out: LC50 (the source's name)
Method in brief: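 Cells kept in RPMI 1640 with 5% FCS at 37 °C, 5% CO2, and seeded 24 h before dosing. Compound given from DMSO at 10-fold dilutions, 100 to 0.01 μM, for 48 h. Cells fixed with TCA, stained with SRB, absorbance read at 540 nm. GI50 taken from a time-zero plate.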

IGROV-1 = experiment: Growth inhibition of human IGROV1 cells after 48 hrs by SRB assay; assay type: functional; details: IGROV-1, 48 h; method in brief: as §1

| SMILES | TGI [3] | GI50 (MIA PaCa-2) | TGI (MIA PaCa-2) | CC50 (MIA PaCa-2) | LC50 (HUVEC) | TGI (HUVEC) | GI50 at 48 h [4] | GI50 (OVCAR-5) | TGI (OVCAR-5) | CC50 (OVCAR-5) | GI50 (HCT-15) | TGI (HCT-15) | CC50 (HCT-15) | GI50 (PC-3) | TGI (PC-3) | CC50 (PC-3) | GI50 (BXPC-3) | LC50 (BXPC-3) | TGI (BXPC-3) | GI50 (U-251) | further results |
| --- | --- | --- | --- | --- | --- | --- | --- | --- | --- | --- | --- | --- | --- | --- | --- | --- | --- | --- | --- | --- | --- |
| CN1CCN(Cc2ccc(C(c3ccccc3)C34CC5CC(CC(C5)C3)C4)cc2)CC1 (centres undefined) | 4.44 µM | 3.61 µM | 6.34 µM | 0.00906 µM | 100 µM | 7.3 µM | 4.12 µM | 5.31 µM | 19.7 µM | 0.0577 µM | 3.5 µM | 6.3 µM | 0.0091 µM | 3.55 µM | 6.25 µM | 0.0685 µM | 4.83 µM | 0.00913 µM | 6.98 µM | 3.62 µM | IC50 [1]: 0.11 µM; IC50 [2]: 0.0052 µM; TGI (U-251): 6.55 µM; CC50 (U-251): 0.00947 µM; GI50 (MCF7): 2.25 µM; TGI (MCF7): 5.29 µM; CC50 (MCF7): 0.00833 µM; GI50 (SK-HEP1): 3.35 µM; TGI (SK-HEP1): 5.97 µM; CC50 (SK-HEP1): 0.00859 µM; GI50 (DU-145): 3.01 µM; TGI (DU-145): 6.41 µM; CC50 (DU-145): 0.00908 µM; GI50 at 48 h [5]: 5.12 µM; LC50 (NHDF): 100 µM; TGI (NHDF): 10.4 µM; GI50 (HL-60(TB)): 0.00463 µM; TGI (HL-60(TB)): 0.00914 µM; CC50 (HL-60(TB)): 0.1 µM |
| CCN1CCN(Cc2ccc(C(c3ccccc3)C34CC5CC(CC(C5)C3)C4)cc2)CC1 (centres undefined) | 4.61 µM | 8.24 µM | 43.7 µM | 0.0886 µM | 9.54 µM | 5.34 µM | 1.14 µM | 18.1 µM | 43.8 µM | 0.07 µM | 3.36 µM | 6.36 µM | 0.0094 µM | 7 µM | 7.9 µM | 0.0624 µM | 4.33 µM | 0.00935 µM | 6.84 µM | 4.33 µM | TGI (U-251): 7.8 µM; CC50 (U-251): 0.0685 µM; GI50 (MCF7): 2.26 µM; TGI (MCF7): 5.92 µM; CC50 (MCF7): 0.00958 µM; GI50 (SK-HEP1): 5.9 µM; TGI (SK-HEP1): 24.3 µM; CC50 (SK-HEP1): 0.0902 µM; GI50 (DU-145): 5.73 µM; TGI (DU-145): 46.1 µM; CC50 (DU-145): 0.1 µM; GI50 at 48 h [5]: 6.59 µM; LC50 (NHDF): 100 µM; TGI (NHDF): 66.8 µM; GI50 (HL-60(TB)): 0.00433 µM; TGI (HL-60(TB)): 0.00775 µM; CC50 (HL-60(TB)): 0.1 µM |
| CN1CCN(CCc2ccc(C(c3ccccc3)C34CC5CC(CC(C5)C3)C4)cc2)CC1 (centres undefined) | 6.39 µM | 7.5 µM | 36 µM | 0.0762 µM | 9.6 µM | 6.46 µM | 3.32 µM | 17.4 µM | 29.3 µM | 0.0624 µM | 4.64 µM | 8.26 µM | 0.1 µM | 4.57 µM | 9 µM | 0.0135 µM | 5.76 µM | 0.1 µM | 19.9 µM | 3.37 µM | IC50 [1]: 0.0801 µM; IC50 [2]: 0.0029 µM; TGI (U-251): 6.09 µM; CC50 (U-251): 0.00881 µM; GI50 (MCF7): 2.77 µM; TGI (MCF7): 5.7 µM; CC50 (MCF7): 0.0086 µM; GI50 (SK-HEP1): 3.69 µM; TGI (SK-HEP1): 6.36 µM; CC50 (SK-HEP1): 0.00902 µM; GI50 (IGROV-1): 4.29 µM; TGI (IGROV-1): 8.93 µM; CC50 (IGROV-1; read-out: LC50 (the source's name)): 0.0136 µM; GI50 at 48 h [5]: 4.18 µM; LC50 (NHDF): 100 µM; TGI (NHDF): 8.07 µM |
| c1ccc(C(c2ccc(CN3CCCCC3)cc2)C23CC4CC(CC(C4)C2)C3)cc1 (centres undefined) | 20.1 µM | 7.98 µM | 43.2 µM | 0.0813 µM | 72.47 µM | 21.7 µM | 5.11 µM | 31.1 µM | 60.8 µM | 0.0915 µM | 8.8 µM | 79 µM | 0.1 µM | 6.07 µM | 26.2 µM | 0.0813 µM | 15.8 µM | 0.0874 µM | 51.6 µM | 8.6 µM | TGI (U-251): 40.2 µM; CC50 (U-251): 0.0758 µM; GI50 (MCF7): 8.89 µM; TGI (MCF7): 43 µM; CC50 (MCF7): 0.0806 µM; GI50 (SK-HEP1): 7.46 µM; TGI (SK-HEP1): 38.4 µM; CC50 (SK-HEP1): 0.0822 µM; GI50 (DU-145): 8.98 µM; TGI (DU-145): 47.3 µM; CC50 (DU-145): 0.089 µM; GI50 at 48 h [5]: 23.7 µM; LC50 (NHDF): 81.19 µM; TGI (NHDF): 52.5 µM; GI50 (HL-60(TB)): 0.00591 µM; TGI (HL-60(TB)): 0.0729 µM; CC50 (HL-60(TB)): 0.1 µM |
